The results in this text go back to ChEMBL document CHEMBL1833964, “Synthesis, structure-activity relationship and in vitro biological evaluation of N-arylethyl isoquinoline derivatives as Coxsackievirus B3 inhibitors” (Bioorg Med Chem Lett, 2011).

In general, IC50 refers to the concentration at which inhibition is half-maximal.

System in the first series: not listed separately
Nature of the series: Cytotoxicity against african green monkey Vero cells infected with Coxsackievirus B3 assessed as growth inhibition after 48 hrs by Reed-Muench analysis. Particulars: chlorocebus sabaeus, read-out: TC50. The class given is cell-based. In a few lines:
(§1)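 Vero cells plated at 2.5 × 10^4 per well and grown 24 h to a monolayer, then exposed to a range of test compound concentrations for 48 h at 37 °C. Cell damage was monitored as CPE, and TC50 came from Reed and Muench analysis. Each experiment was run three times.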
On to `COc1ccccc1CC[n+]1ccc2ccc(O)cc2c1`, for which the CC50 at 48 h stood at 1060 µM.
Take `COc1ccc(CC[n+]2ccc3ccc(OC)c(OC)c3c2)cc1`: the CC50 at 48 h came out at 49.5 µM.
With `Oc1ccc2cc[n+](CCc3ccc(F)cc3)cc2c1`, the CC50 at 48 h turned out to be 1100 µM.
Still for that read-out and setting: under `Cc1ccccc1CC[n+]1ccc2ccc(O)cc2c1` stands 772 µM.
Regarding `COc1cc2cc[n+](CCc3ccccc3C)cc2cc1OC`, the CC50 at 48 h was found to be 970 µM.
In the case of `COc1ccc2cc[n+](CCc3ccccc3)cc2c1O`, the CC50 at 48 h came out at 352 µM.
On to `COc1cc2c[n+](CCc3ccccc3C)ccc2cc1O`, for which the CC50 at 48 h was found to be 234 µM.
The same measure, in the same setting: the same measure for `c1ccc(CC[n+]2ccc3ccc4c(c3c2)OCO4)cc1`: 815 µM; for `COc1ccc(CC[n+]2ccc3ccc(OC)c(O)c3c2)cc1`: 464 µM.
`COc1cc2cc[n+](CCc3ccccc3)cc2cc1OC`: the CC50 at 48 h was 1010 µM.
Take `COc1cc2c[n+](CCc3ccccc3)ccc2c(OC)c1OC`: the CC50 at 48 h was found to be 2780 µM.
The same measure, in the same setting: under `COc1cc2cc[n+](CCc3ccc(F)cc3)cc2cc1OC` stands 665 µM; under `COc1ccc2cc[n+](CCc3ccccc3)cc2c1OC`, 584 µM.
The same measure, in the same setting: under `COc1cc2cc[n+](CCc3ccccc3F)cc2cc1OC` stands 206 µM; under `Oc1ccc2cc[n+](CCc3cccc(Cl)c3)cc2c1`, 200 µM.
Take `Fc1ccc(CC[n+]2ccc3ccc4c(c3c2)OCO4)cc1`: the CC50 at 48 h amounted to 581 µM.
Still for that read-out and setting: the same measure for `COc1cc2c[n+](CCc3ccccc3F)ccc2cc1O`: 333 µM.
Turning to `COc1ccc2cc[n+](CCc3ccc(F)cc3)cc2c1OC`, the CC50 at 48 h stood at 1380 µM.
On to `COc1ccc2cc[n+](CCc3ccccc3C)cc2c1O`, for which the CC50 at 48 h was 584 µM.
On to `COc1cc2cc[n+](CCc3cccc(Cl)c3)cc2cc1OC`, for which the CC50 at 48 h came to 131 µM.
Same read-out and setting: under `Oc1ccc2cc[n+](CCc3ccccc3)cc2c1` stands 389 µM; under `COc1ccc(CC[n+]2ccc3c(OC)c(OC)c(OC)cc3c2)cc1`, 46 µM.

In a further series the test system is Coxsackievirus B3. Nature of the series: Antiviral activity against Coxsackievirus B3 infected in african green monkey vero cells assessed as inhibition of viral replication by Reed-Muench analysis. The class given is functional, organism-based. The settings on record: Enterovirus B. In a few lines: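 Vero monolayers infected with 100 TCID50 CVB3, then kept in maintenance medium (MEM plus 2% FBS) with or without test compound at various concentrations. Viral CPE was scored once the virus control reached 4+. The 50% inhibitory concentration came from Reed and Muench analysis. Three independent experiments.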
In the case of `COc1ccccc1CC[n+]1ccc2ccc(O)cc2c1`, the IC50 is > 352 µM.
Consider `COc1ccc(CC[n+]2ccc3ccc(OC)c(OC)c3c2)cc1`, for which the IC50 was > 11.4 µM.
In the case of `Oc1ccc2cc[n+](CCc3ccc(F)cc3)cc2c1`, the IC50 is > 336 µM.
On the same count and under the same terms, the same measure for `Cc1ccccc1CC[n+]1ccc2ccc(O)cc2c1`: 371 µM.
Regarding `COc1cc2cc[n+](CCc3ccccc3C)cc2cc1OC`, the IC50 was > 323 µM.
The same measure, in the same setting: the same measure for `NC(=O)c1ncn([C@@H]2O[C@H](CO)[C@@H](O)[C@H]2O)n1` [RIBAVIRIN]: 910 µM; for `COc1ccc2cc[n+](CCc3ccccc3)cc2c1O`: 91.1 µM.
As to `COc1cc2c[n+](CCc3ccccc3C)ccc2cc1O`, the IC50 came to 112 µM.
As to `c1ccc(CC[n+]2ccc3ccc4c(c3c2)OCO4)cc1`, the IC50 stood at 30.4 µM.
On to `COc1ccc(CC[n+]2ccc3ccc(OC)c(O)c3c2)cc1`, for which the IC50 is > 107 µM.
`COc1cc2cc[n+](CCc3ccccc3)cc2cc1OC`: the IC50 was > 337 µM.
Same read-out and setting: the same measure for `COc1cc2c[n+](CCc3ccccc3)ccc2c(OC)c1OC`: > 927 µM; for `COc1cc2cc[n+](CCc3ccc(F)cc3)cc2cc1OC`: > 320 µM.
On the same count and under the same terms, the same measure for `COc1ccc2cc[n+](CCc3ccccc3)cc2c1OC`: 209 µM; for `COc1cc2cc[n+](CCc3ccccc3F)cc2cc1OC`: > 53.3 µM.
On the same count and under the same terms, under `Oc1ccc2cc[n+](CCc3cccc(Cl)c3)cc2c1` stands > 38.6 µM; under `Fc1ccc(CC[n+]2ccc3ccc4c(c3c2)OCO4)cc1`, > 335 µM.
Consider `COc1cc2c[n+](CCc3ccccc3F)ccc2cc1O`, for which the IC50 was > 111 µM.
As for `COc1ccc2cc[n+](CCc3ccc(F)cc3)cc2c1OC`, the IC50 is > 320 µM.
Regarding `COc1ccc2cc[n+](CCc3ccccc3C)cc2c1O`, the IC50 was > 337 µM.
On the same count and under the same terms, under `COc1cc2cc[n+](CCc3cccc(Cl)c3)cc2cc1OC` stands > 33.9 µM; under `Oc1ccc2cc[n+](CCc3ccccc3)cc2c1`, 25 µM; under `COc1ccc(CC[n+]2ccc3c(OC)c(OC)c(OC)cc3c2)cc1`, > 10.6 µM.

System in the next series: not listed separately
Briefly: Selectivity index, ratio of TC50 for african green monkey vero cells to IC50 for Coxsackievirus B3. Type of series: toxicity, cell-based. The settings on record: read-out: Selectivity Index. The procedure, abridged: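 Selectivity index is TC50 divided by IC50. TC50 is from 48 h CPE monitoring of compound-treated uninfected Vero monolayers. IC50 is from CPE scoring at 4+ virus control in Vero cells infected with 100 TCID50 CVB3 and kept in MEM with 2% FBS. Both values came from Reed and Muench analysis, in triplicate experiments.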
Consider `Cc1ccccc1CC[n+]1ccc2ccc(O)cc2c1`, for which the selectivity ratio turned out to be 2.1.
As to `COc1ccc2cc[n+](CCc3ccccc3)cc2c1O`, the selectivity ratio was 3.9.
Turning to `COc1cc2c[n+](CCc3ccccc3C)ccc2cc1O`, the selectivity ratio came out at 2.1.
The same measure, in the same setting: the same measure for `c1ccc(CC[n+]2ccc3ccc4c(c3c2)OCO4)cc1`: 26.8; for `COc1ccc2cc[n+](CCc3ccccc3)cc2c1OC`: 2.8; for `Oc1ccc2cc[n+](CCc3ccccc3)cc2c1`: 15.6.

System in another series: not listed separately
Nature of the series: Cytotoxicity against african green monkey Vero cells infected with Enterovirus 71 assessed as growth inhibition after 48 hrs by Reed-Muench analysis. Type of series: cell-based. Particulars: chlorocebus sabaeus, read-out: TC50. In a few lines: as §1
For `c1ccc(CC[n+]2ccc3ccc4c(c3c2)OCO4)cc1`, the CC50 at 48 h worked out at 820 µM.
On the same count and under the same terms, the same measure for `COc1cc2cc[n+](CCc3ccc(F)cc3)cc2cc1OC`: 864 µM; for `Fc1ccc(CC[n+]2ccc3ccc4c(c3c2)OCO4)cc1`: 420 µM.
Same read-out and setting: under `Oc1ccc2cc[n+](CCc3ccccc3)cc2c1` stands 534 µM.

A further series relates to Enterovirus A71. Briefly: Antiviral activity against Enterovirus 71 infected in african green monkey vero cells assessed as inhibition of viral replication by Reed-Muench analysis. The class given is functional, organism-based. The settings on record: Enterovirus A.
As to `NC(=O)c1ncn([C@@H]2O[C@H](CO)[C@@H](O)[C@H]2O)n1` [RIBAVIRIN], the IC50 is 2120 µM.
Same read-out and setting: the same measure for `c1ccc(CC[n+]2ccc3ccc4c(c3c2)OCO4)cc1`: 91.1 µM; for `COc1cc2cc[n+](CCc3ccc(F)cc3)cc2cc1OC`: 107 µM; for `Fc1ccc(CC[n+]2ccc3ccc4c(c3c2)OCO4)cc1`: 45.8 µM.
Take `Oc1ccc2cc[n+](CCc3ccccc3)cc2c1`: the IC50 worked out at 152 µM.

System in another series: not listed separately
Nature of the series: Selectivity index, ratio of TC50 for african green monkey vero cells to IC50 for Enterovirus 71. Type of series: toxicity, cell-based. Particulars: read-out: Selectivity Index.
In the case of `c1ccc(CC[n+]2ccc3ccc4c(c3c2)OCO4)cc1`, the selectivity ratio was 9.
Regarding `COc1cc2cc[n+](CCc3ccc(F)cc3)cc2cc1OC`, the selectivity ratio amounted to 8.1.
On the same count and under the same terms, the same measure for `Fc1ccc(CC[n+]2ccc3ccc4c(c3c2)OCO4)cc1`: 9.2.
Same read-out and setting: the same measure for `Oc1ccc2cc[n+](CCc3ccccc3)cc2c1`: 3.5.
